What was measured:
[1] = tested on: Human immunodeficiency virus 1; test: In vitro inhibitory concentration against HIV V106A mutant strain; assay type: functional, organism-based
Procedure, shortened: (§1)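 MT4 human T-lymphoblastoid cells, grown in RPMI 1640 with 10% fetal calf serum and antibiotics at 37 °C under 5% CO2. Mutant HIV-1 strains were added at 200 CCID50/well with 30 000 cells/well across a compound concentration range. After 5 days at 37 °C, viability was read by MTT colorimetry. EC50 is the concentration giving 50% infection relative to the drug-free control.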

[2] = tested on: Human immunodeficiency virus 1; test: In vitro inhibitory concentration against HIV-1 Y181C mutant strain; assay type: functional, organism-based; procedure, shortened: as §1
[3] = tested on: Human immunodeficiency virus 1; test: In vitro inhibitory concentration against HIV L100I and K103N mutant strain; assay type: functional, organism-based; procedure, shortened: as §1
[4] = tested on: Human immunodeficiency virus 1; test: In vitro inhibitory concentration against HIV LAI cell line; assay type: functional, organism-based; settings: Human immunodeficiency virus 1, LAI
Procedure, shortened: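 HIV-1 LAI was added at 200 CCID50/well to MT4 human T-lymphoblastoid cells (30 000 cells/well) across a concentration range of compound. Cells were grown in RPMI 1640 with 10% fetal calf serum and antibiotics. After 5 days at 37 °C in 5% CO2, cell viability was read by MTT colorimetry. EC50 was the concentration giving 50% infection versus the drug-free control.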

[5] = tested on: Human immunodeficiency virus 1; test: In vitro inhibitory concentration against HIV G190S mutant strain; assay type: functional, organism-based; procedure, shortened: as §1
[6] = tested on: Human immunodeficiency virus 1; test: In vitro inhibitory concentration value against HIV K103N and Y181C mutant strain; assay type: functional, organism-based; procedure, shortened: as §1
[7] = tested on: Human immunodeficiency virus 1; test: In vitro inhibitory concentration against HIV G190A mutant strain; assay type: functional, organism-based; procedure, shortened: as §1
[8] = tested on: Human immunodeficiency virus 1; test: In vitro inhibitory concentration against HIV F227L and V106A mutant strain; assay type: functional, organism-based; procedure, shortened: as §1
[9] = tested on: Human immunodeficiency virus 1; test: In vitro inhibitory concentration against HIV L100I mutant strain; assay type: functional, organism-based; procedure, shortened: as §1
[10] = tested on: Human immunodeficiency virus 1; test: In vitro inhibitory concentration against HIV K103N mutant strain; assay type: functional, organism-based; procedure, shortened: as §1
[11] = tested on: Human immunodeficiency virus 1; test: In vitro inhibitory concentration against HIV K101E mutant strain; assay type: functional, organism-based; procedure, shortened: as §1
[12] = tested on: Human immunodeficiency virus 1; test: Selective index value (ratio of CC50 to IC50 value)against HIV LAI cell line; assay type: functional
Procedure, shortened: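 Ratio of CC50 to IC50 against LAI. CC50 came from mock-infected MT4 cultures (30 000 cells/well) given the same compound concentration range, run in parallel with LAI-infected cultures (200 CCID50/well). Incubation was 5 days at 37 °C in 5% CO2, with MTT viability read-out.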

[13] = tested on: Human immunodeficiency virus 1; test: In vitro inhibitory concentration against HIV K101E and K103N mutant strain; assay type: functional, organism-based; procedure, shortened: as §1
[14] = tested on: Human immunodeficiency virus 1; test: In vitro inhibitory concentration against HIV Y188L mutant strain; assay type: functional, organism-based; procedure, shortened: as §1
[15] = tested on: Human immunodeficiency virus 1; test: In vitro inhibitory concentration against HIV V179E mutant strain; assay type: functional, organism-based; procedure, shortened: as §1
[16] = tested on: Human immunodeficiency virus 1; test: In vitro inhibitory concentration against HIV E138K mutant strain; assay type: functional, organism-based; procedure, shortened: as §1
[17] = tested on: Human immunodeficiency virus 1; test: In vitro inhibitory concentration against HIV F227C mutant strain; assay type: functional, organism-based; procedure, shortened: as §1

SMILES	IC50 [1] [µM]	IC50 [2] [µM]	IC50 [3] [µM]	IC50 [4] [µM]	IC50 [5] [µM]	IC50 [6] [µM]	IC50 [7] [µM]	IC50 [8] [µM]	IC50 [9] [µM]	IC50 [10] [µM]	IC50 [11] [µM]	SI [12]	IC50 [13] [µM]	IC50 [14] [µM]	IC50 [15] [µM]	IC50 [16] [µM]	IC50 [17] [µM]
CCc1c(C)[nH]c(=O)c(N(C)CCOC)c1Cc1cccc(C)c1	0.063	0.794	0.794	0.001	0.039	10	0.1	3.98	0.006	0.079	0.016	10000	0.1	0.398	0.004	0.008	0.79
CCc1c(C)[nH]c(=O)c(N(C)CC)c1Cc1cc(C)cc(C)c1	0.316	0.316	0.598	0.008	0.316	3.12	0.063		0.063	0.079	0.079	3980	0.139	1.26	0.032	0.063	1.12
CCc1c(C)[nH]c(=O)c(N(C)CC)c1Cc1cccc(/C=C/C#N)c1	0.008	0.032	0.2	0.001	0.125	0.199	0.01	3.16	0.01	0.006	0.006	10000	0.158	0.251	0.002	0.006	0.794
COCCCc1c(C)nc(O)c(N(C)C)c1C(=O)c1cccc(C)c1	0.04	0.16	0.063	0.008	0.032	0.2	0.016	0.04	0.02	0.126	0.032	1260	0.158	0.158	0.008	0.02	0.631
CCc1c(C)[nH]c(=O)c(N(C)C)c1Cc1cc(C)cc(C)c1	0.04	0.1				0.794	0.063		0.05	0.032	0.016	12600		0.251			
CCc1c(C)[nH]c(=O)c(N(C)C)c1C(=O)c1cc(C)cc(C)c1	0.006	0.063	0.04		0.004	0.158	0.013	0.398	0.006	0.01	0.008	2510	0.013	0.158	0.002	0.005	0.631
CCc1c(C)nc(O)c(N(C)CCOC)c1C(=O)c1cccc(C)c1		0.631	0.017	0.001	0.003	2.81	0.003	0.251	0.008	0.02	0.003	79400	0.015	1.26	0.001	0.003	0.224
O=C1Nc2ccc(Cl)cc2[C@@](C#CC2CC2)(C(F)(F)F)O1 [EFAVIRENZ]	0.04		10		0.251		0.01	0.025	0.04		0.006				0.005	0.002	
